According to paper PMC11005929 (Diabetes, Metabolic Syndrome and Obesity, 2024):

Legend:
[1] = test system: DIO mice; assay: Repeated administration in diet-induced obesity; type: in vivo, mouse; conditions: s.c. once daily (DR10627 3, 10, 30 nmol/kg; liraglutide 80 nmol/kg)
How it was run: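 Male C57BL/6 mice, 7 weeks old, kept 11 weeks on a 60% kcal fat diet; those at 42.2–48.7 g were randomised (n=10/group). Standard-diet mice served as normal controls. Dosed s.c. once daily at 5 mL/kg for 57 days. Body weight and food intake were recorded after dosing, and weight change and cumulative intake were calculated. Mean ± SD.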

[2] = test system: non-diabetic participants; conditions: 2-year treatment, SCALE trials; cited from earlier work
[3] = test system: db/db mice; assay: Glucose-lowering effect of repeated administration in db/db mice; type: in vivo, mouse
[4] = Phase 3 trial; cited from earlier work

| Molecule | body weight from D5 to D57 compared to the vehicle [1] | weight loss [2] | blood glucose level before administration on D28 ([3]; 50 nmol/kg s.c. once daily, n=10, mean ± SD, vehicle 33.6 ± 6.4) | blood glucose levels after treatment on D1 ([3]; first s.c. dose (DR10627 2, 6, 18 nmol/kg; liraglutide 50 nmol/kg)) | rate of antitaspoglutide antibodies detection [4] |
| --- | --- | --- | --- | --- | --- |
| CCCCCCCCCCCCCCCC(=O)N[C@@H](CCC(=O)NCCCC[C@H](NC(=O)[C@H](C)NC(=O)[C@H](C)NC(=O)[C@H](CCC(N)=O)NC(=O)CNC(=O)[C@H](CCC(=O)O)NC(=O)[C@H](CC(C)C)NC(=O)[C@H](Cc1ccc(O)cc1)NC(=O)[C@H](CO)NC(=O)[C@H](CO)NC(=O)[C@@H](NC(=O)[C@H](CC(=O)O)NC(=O)[C@H](CO)NC(=O)[C@@H](NC(=O)[C@H](Cc1ccccc1)NC(=O)[C@@H](NC(=O)CNC(=O)[C@H](CCC(=O)O)NC(=O)[C@H](C)NC(=O)[C@@H](N)Cc1c[nH]cn1)[C@@H](C)O)[C@@H](C)O)C(C)C)C(=O)N[C@@H](CCC(=O)O)C(=O)N[C@@H](Cc1ccccc1)C(=O)N[C@H](C(=O)N[C@@H](C)C(=O)N[C@@H](Cc1c[nH]c2ccccc12)C(=O)N[C@@H](CC(C)C)C(=O)N[C@H](C(=O)N[C@@H](CCCNC(=N)N)C(=O)NCC(=O)N[C@@H](CCCNC(=N)N)C(=O)NCC(=O)O)C(C)C)[C@@H](C)CC)C(=O)O [liraglutide] | significantly reduced | 5–10% | 27.0 ± 3.9 mM | decreased significantly | – |
| taspoglutide | – | – | – | – | 49% |
